Measured values as given in ChEMBL document CHEMBL1155272, “Nucleoside-5'-monophosphates as prodrugs of adenosine A2A receptor agonists activated by ecto-5'-nucleotidase” (J Med Chem, 2009).
pEC50, pKi: −log10 of the molar value.

Key:
Adenosine receptor A2a = Adenosine receptor A2a (Rattus norvegicus, UniProt P30543); assay: Displacement of [3H]CGS21680 from adenosine A2A receptor in rat brain striatal membrane after 60 mins; format: cell membranes
Adenosine receptor A1 = biological target: T1, Adenosine receptor A1 (Rattus norvegicus, UniProt P25099); assay: Displacement of [3H]CCPA from adenosine A1 receptor in rat brain cortical membrane after 90 mins
T1 sequence (P25099 whole entry): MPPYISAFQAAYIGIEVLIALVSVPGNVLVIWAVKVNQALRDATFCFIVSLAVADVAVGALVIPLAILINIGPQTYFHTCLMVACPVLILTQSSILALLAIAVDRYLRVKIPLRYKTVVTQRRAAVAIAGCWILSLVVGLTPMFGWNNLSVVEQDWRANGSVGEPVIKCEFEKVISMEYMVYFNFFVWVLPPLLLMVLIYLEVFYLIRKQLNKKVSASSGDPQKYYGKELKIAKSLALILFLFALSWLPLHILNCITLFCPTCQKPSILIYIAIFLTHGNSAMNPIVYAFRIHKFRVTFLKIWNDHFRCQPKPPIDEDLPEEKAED

Adenosine receptor A3 = biological target: T2, Adenosine receptor A3 (Homo sapiens, UniProt P0DMS8); assay: Displacement of [3H]PSB-11 from human recombinant adenosine A3 receptor expressed in CHO cells after 60 mins; format: cell-based
T2 sequence (P0DMS8 whole entry): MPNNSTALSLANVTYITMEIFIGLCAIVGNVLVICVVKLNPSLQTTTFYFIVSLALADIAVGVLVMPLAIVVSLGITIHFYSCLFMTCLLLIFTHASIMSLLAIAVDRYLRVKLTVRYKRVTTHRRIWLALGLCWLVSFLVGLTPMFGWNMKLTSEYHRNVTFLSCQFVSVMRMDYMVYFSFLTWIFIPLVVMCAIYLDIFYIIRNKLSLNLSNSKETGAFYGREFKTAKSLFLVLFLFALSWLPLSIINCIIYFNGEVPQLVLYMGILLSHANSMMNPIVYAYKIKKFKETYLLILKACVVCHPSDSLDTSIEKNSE
Method in brief: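 Membranes from CHO cells expressing human A3 receptor (30–50 μg protein), pretreated 10–15 min with 0.12 IU/mL adenosine deaminase. [3H]PSB-11 1.0 nM, 60 min at rt, 2.5% DMSO final. Six to seven concentrations over 3 log units. At least 2–3 experiments in duplicate.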

[1] = Prodrug stability in ecto-5'-nucleotidase knockout C57/Bl6 mouse CD4+ T cells assessed as compound remaining at 10 mM after 18 hrs by LC/MS analysis; format: ADME, cell-based; settings: t-cell, 10000 µM
Method in brief: (§1)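 Splenic CD4+ T cells (wild-type or ecto-5'-NT knockout C57/Bl6), about 4×10^5 cells in 200 μL, were stimulated with anti-CD3/anti-CD28 for 18 h with prodrug at initial 10, 5 or 2.5 mM. Prodrug and released nucleoside in the supernatant were quantified by LC-MS/MS (C18, water/methanol with 2 mM ammonium acetate, ESI negative MRM). Each is expressed as a percentage of the total.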

[2] = Prodrug stability in ecto-5'-nucleotidase knockout C57/Bl6 mouse CD4+ T cells expressing ecto-5'-nucleotidase assessed as formation of 2-(cyclohexylmethylthio)adenosine at 5 mM after 18 hrs by LC/MS analysis; format: ADME, cell-based; settings: t-cell, 5000 µM; method in brief: as §1
[3] = Prodrug stability in C57/Bl6 mouse CD4+ T cells expressing ecto-5'-nucleotidase assessed as compound remaining at 5 mM after 18 hrs by LC/MS analysis; format: ADME, cell-based; settings: t-cell, 5000 µM; method in brief: as §1
[4] = Prodrug stability in ecto-5'-nucleotidase knockout C57/Bl6 mouse CD4+ T cells assessed as compound remaining at 5 mM after 18 hrs by LC/MS analysis; format: ADME, cell-based; settings: t-cell, 5000 µM; method in brief: as §1
[5] = Prodrug stability in C57/Bl6 mouse CD4+ T cells expressing ecto-5'-nucleotidase assessed as compound remaining at 2.5 mM after 18 hrs by LC/MS analysis; format: ADME, cell-based; settings: t-cell, 2500 µM; method in brief: as §1
[6] = Prodrug stability in C57/Bl6 mouse CD4+ T cells expressing ecto-5'-nucleotidase assessed as compound remaining at 10 mM after 18 hrs by LC/MS analysis; format: ADME, cell-based; settings: t-cell, 10000 µM; method in brief: as §1
[7] = Prodrug stability in C57/Bl6 mouse CD4+ T cells expressing ecto-5'-nucleotidase assessed as formation of 2-(cyclohexylmethylthio)adenosine at 10 mM after 18 hrs by LC/MS analysis; format: ADME, cell-based; settings: t-cell, 10000 µM, in the assay text read “2-(cyclohexylethylthio)adenosine” for “2-(cyclohexylmethylthio)adenosine”; method in brief: as §1
[8] = Prodrug stability in ecto-5'-nucleotidase knockout C57/Bl6 mouse CD4+ T cells expressing ecto-5'-nucleotidase assessed as formation of 2-(cyclohexylmethylthio)adenosine at 2.5 mM after 18 hrs by LC/MS analysis; format: ADME, cell-based; settings: t-cell, 2500 µM; method in brief: as §1
[9] = Prodrug stability in C57/Bl6 mouse CD4+ T cells expressing ecto-5'-nucleotidase assessed as formation of 2-(cyclohexylethylthio)adenosine at 5 mM after 18 hrs by LC/MS analysis; settings: t-cell, 5000 µM
[10] = Prodrug stability in C57/Bl6 mouse CD4+ T cells expressing ecto-5'-nucleotidase assessed as formation of 2-(cyclohexylmethylthio)adenosine at 2.5 mM after 18 hrs by LC/MS analysis; format: ADME, cell-based; settings: t-cell, 2500 µM; method in brief: as §1
[11] = Prodrug stability in ecto-5'-nucleotidase knockout C57/Bl6 mouse CD4+ T cells expressing ecto-5'-nucleotidase assessed as formation of 2-(cyclohexylmethylthio)adenosine at 10 mM after 18 hrs by LC/MS analysis; format: ADME, cell-based; settings: t-cell, 10000 µM; method in brief: as §1
[12] = Antiinflammatory activity in C57/Bl6 mouse CD4+ T cells assessed as inhibition of anti-CD3/anti-CD28 antibody-stimulated INFgamma production after 18 hrs by ELISA; format: functional, cell-based; settings: C57/Bl6, T-cell
Method in brief: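 Splenic CD4+ T cells from male C57/Bl6 mice (8–12 wk) were isolated by magnetic CD4 beads, resuspended in Panserin 413, and stimulated on plates coated with 0.4 μg/mL anti-CD3 and 2.5 μg/mL anti-CD28 for 18 h, with compound added together with the antibodies. IFN-γ in the supernatant was measured by ELISA, and EC50 was taken from dose-response curves.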

[13] = Prodrug stability in ecto-5'-nucleotidase knockout C57/Bl6 mouse CD4+ T cells assessed as compound remaining at 2.5 mM after 18 hrs by LC/MS analysis; format: ADME, cell-based; settings: t-cell, 2500 µM; method in brief: as §1

Chain of Adenosine receptor A2a (P30543 whole entry): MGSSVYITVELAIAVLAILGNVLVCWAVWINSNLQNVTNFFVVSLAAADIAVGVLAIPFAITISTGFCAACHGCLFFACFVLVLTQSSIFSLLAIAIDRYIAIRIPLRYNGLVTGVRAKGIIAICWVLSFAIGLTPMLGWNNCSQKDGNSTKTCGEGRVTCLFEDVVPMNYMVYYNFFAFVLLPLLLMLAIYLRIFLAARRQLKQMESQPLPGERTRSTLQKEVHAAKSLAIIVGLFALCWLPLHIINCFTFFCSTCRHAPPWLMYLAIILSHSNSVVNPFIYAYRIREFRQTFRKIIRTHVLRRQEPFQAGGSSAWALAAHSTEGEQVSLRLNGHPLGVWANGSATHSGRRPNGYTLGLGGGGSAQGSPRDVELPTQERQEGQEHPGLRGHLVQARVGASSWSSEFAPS

SMILES | pKi (Adenosine receptor A2a) | pKi (Adenosine receptor A1) | pKi (Adenosine receptor A3) | further results
C#CCSc1nc(N)c2ncn([C@@H]3O[C@H](CO)[C@@H](O)[C@H]3O)c2n1 | 5.54 | 6.26 | 5.16 | –
Nc1nc(SC2CCCCC2)nc2c1ncn2[C@@H]1O[C@H](CO)[C@@H](O)[C@H]1O | 5.61 | 6.86 | ≤ 5.00 | –
Nc1nc(SCC2CCCCC2)nc2c1ncn2[C@@H]1O[C@H](CO)[C@@H](O)[C@H]1O | 6.15 | – | 5.76 | –
CCCSc1nc(N)c2ncn([C@@H]3O[C@H](CO)[C@@H](O)[C@H]3O)c2n1 | 5.87 | 5.90 | – | –
Nc1nc(SC2CCCC2)nc2c1ncn2[C@@H]1O[C@H](CO)[C@@H](O)[C@H]1O | 6.10 | 6.00 | 4.98 | –
CCCCCCSc1nc(N)c2ncn([C@@H]3O[C@H](CO)[C@@H](O)[C@H]3O)c2n1 | 6.27 | 6.59 | 5.63 | –
Nc1nc(SCc2ccccc2)nc2c1ncn2[C@@H]1O[C@H](CO)[C@@H](O)[C@H]1O | 6.22 | 6.03 | 6.92 | –
Nc1nc(SCCC2COCCO2)nc2c1ncn2[C@@H]1O[C@H](CO)[C@@H](O)[C@H]1O (stereo partly specified) | 5.96 | 6.34 | 5.88 | –
Nc1nc(SCCC2CCCCC2)nc2c1ncn2[C@@H]1O[C@H](COP(=O)(O)O)[C@@H](O)[C@H]1O | – | – | – | Stability [1]: 94.7%; Activity [2]: 4.7%; Stability [3]: 87.2%; Stability [4]: 95.3%; Stability [5]: 89.2%; Stability [6]: 85%; Activity [7]: 15%; Activity [8]: 2.7%; Activity [9]: 12.8%; Activity [10]: 10.8%; Activity [11]: 5.3%; pEC50 [12]: 5.24; Stability [13]: 97.3%
Nc1nc(SCCC2CCCCC2)nc2c1ncn2[C@@H]1O[C@H](CO)[C@@H](O)[C@H]1O | – | 6.40 | 5.44 | pEC50 [12]: 7.30
Nc1nc(SCCc2ccccc2)nc2c1ncn2[C@@H]1O[C@H](CO)[C@@H](O)[C@H]1O | 7.73 | – | 5.74 | –
Nc1nc(SCCC2OCCO2)nc2c1ncn2[C@@H]1O[C@H](CO)[C@@H](O)[C@H]1O | 5.94 | 5.94 | 5.46 | –
C=CCSc1nc(N)c2ncn([C@@H]3O[C@H](CO)[C@@H](O)[C@H]3O)c2n1 | 5.82 | 6.27 | 5.18 | –
